# Read-outs that look alike come from different tables or passages of the source. Marks after values point to notes of the source that are not given here.
# Legend:
# [1] = Exposure–safety logistic regression; type: in vivo, human
# Summary of the method: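 Cancer patients (Western and Japan/East Asia) took oral test compound for 7 days in 21-day cycles, fasting from 2 h before to 1 h after dosing. Plasma levels were measured by LC/MS/MS. Per-patient time-averaged AUC per day covered dosing start to onset of worst-grade toxicity, from actual doses and individual CL/F from a two-compartment population PK model. Incidence (n = 591/593/594) was regressed logistically on log-transformed AUC.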
# [2] = Global population pharmacokinetic analysis of alisertib in cancer patients; type: in vivo, human; conditions: for half-life: human, plasma, oral
# [3] = Western patients, cited from earlier work
# [4] = cited from earlier work
# [5] = 30 mg b.i.d., patients in East Asia
# [6] = 50 mg b.i.d., patients in East Asia
# [7] = 50 mg b.i.d., patients in the West
# [8] = East Asian patients, b.i.d. dosing
smiles,measurement,setting,value
COc1cc(Nc2ncc3c(n2)-c2ccc(Cl)cc2C(c2c(F)cccc2OC)=NC3)ccc1C(=O)O [alisertib],estimated population mean time-averaged AUC,[1]; [5],14.23 μM*h day^–1
same,estimated probability of grade ≥2 diarrhoea,[1]; [5],12%
same,estimated probability of grade ≥2 stomatitis,[1]; [5],6.5%
same,estimated probability of grade ≥3 neutropenia,[1]; [5],37%
same,estimated population mean time-averaged AUC,[1]; [6],23.72 μM*h day^–1
same,estimated probability of grade ≥2 diarrhoea,[1]; [6],17%
same,estimated probability of grade ≥2 stomatitis,[1]; [6],13%
same,predicted probability of grade ≥3 neutropenia,[1]; [6],46%
same,estimated population mean time-averaged AUC,[1]; [7],15.63 μM*h day^–1
same,estimated probability of grade ≥2 diarrhoea,[1]; [7],13%
same,estimated probability of grade ≥2 stomatitis,[1]; [7],7%
same,predicted probability of grade ≥3 neutropenia,[1]; [7],39%
same,GM (CV) dose-normalized alisertib AUC(0–τ),"[2]; Asian patients in Asia, n = 59",797 (45%) nM.h
same,GM (CV) dose-normalized alisertib AUC(0–τ),"[2]; Asian patients in the West, n = 8",475 (43%) nM.h
same,"geometric mean (%CV) dose-normalized alisertib AUC0–τ,ss","[2]; Region East, All (Japanese, Korean, Chinese), n = 59",797 (45) nM.h mg^–1
same,"geometric mean (%CV) dose-normalized alisertib AUC0–τ,ss","[2]; Region East, Chinese, n = 22",752 (48) nM.h mg^–1
same,"geometric mean (%CV) dose-normalized alisertib AUC0–τ,ss","[2]; Region East, Japanese, n = 23",799 (34) nM.h mg^–1
same,"geometric mean (%CV) dose-normalized alisertib AUC0–τ,ss","[2]; Region East, Korean, n = 13",885 (53) nM.h mg^–1
same,"geometric mean (%CV) dose-normalized alisertib AUC0–τ,ss","[2]; Region West, All non-Asian races, n = 604",482 (43) nM.h mg^–1
same,"geometric mean (%CV) dose-normalized alisertib AUC0–τ,ss","[2]; Region West, All, n = 612",482 (43) nM.h mg^–1
same,"geometric mean (%CV) dose-normalized alisertib AUC0–τ,ss","[2]; Region West, Asian, n = 8",475 (43) nM.h mg^–1
same,"geometric mean (%CV) dose-normalized alisertib AUC0–τ,ss","[2]; Region West, Black, n = 33",462 (57) nM.h mg^–1
same,"geometric mean (%CV) dose-normalized alisertib AUC0–τ,ss","[2]; Region West, White, n = 556",482 (43) nM.h mg^–1
same,"BSAV1, effect of BSA on V1/F, pop value",[2]; final model,0.899
same,"CL/F, V1/F, V2/F and Q/F lower in the East Asian region",[2]; final model,34.1%
same,"KTR, transit compartment rate constant, pop value",[2]; final model,4.17 1 h^–1
same,"V1/F, apparent central volume, pop value",[2]; final model,54.3 L
same,"V2/F, apparent peripheral volume, pop value",[2]; final model,28.7 L
same,net mean transit time for oral absorption,[2]; final model,0.96 h
same,"CL/F, apparent clearance, pop value",[2]; final model (analysis data set n = 422),4.11 l h^–1
same,higher bioavailability (F) in East Asian region compared with Western patients,"[2]; final model, covariate effect of region on F",52%
same,"RGNF, effect of region, pop value","[2]; final model, affected parameters multiplied by (1–0.341) for East Asian region",−0.341 ^a
same,half-life,"[2]; population alpha half-life, final model",1.71 h
same,half-life,"[2]; population beta half-life, final model",15.1 h
same,GM (CV) dose-normalized alisertib AUC(0–τ),"[2]; non-Asian patients in the West, n = 604",482 (43%) nM.h
same,maximum tolerated dose (MTD),[3]; b.i.d. for 7 days in a 21-day cycle,50 mg
same,median Tmax,[3]; postdose,2 to 3 h
same,mean steady-state half-life following multiple dosing,[3],19 to 23 h
same,patients who discontinued alisertib owing to treatment-emergent AEs,"[4]; East Asian patients, 30 mg b.i.d., two of 30 patients",6.7%
same,half-life,[4]; [8],15 to 17 h
same,median Tmax,[4]; [8],2 to 3 h
same,maximum tolerated dose (MTD),"[4]; East Asian patients, b.i.d. for 7 days in 21-day cycles",30 mg
same,higher geometric mean steady-state systemic exposure in East Asian patients,[4]; East Asian vs Western patients,approximately 70%
same,mean CL/F in East Asian patients lower than in Western patients,[4]; East Asian vs Western patients,approximately 40%

# From PMC5736852 (British Journal of Clinical Pharmacology, 2017)
